Bioassay records from PubChem.
An excerpt weighted towards active compounds, which were near 2.1% of everything screened.
CRFR2-BP ag: agonists of CRF-BP/CRF-R2 complex, primary screen, cell-based, HEK293, calcium dye fluorescence, uHTS. calcium dye fluorescence (FLIPR); percent of saturating CRF peptide response. activation, % at 13.2 µM. CRF-binding protein / CRF receptor 2 complex (human). 350,000 compounds, 0.46% hits;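 active means activation of at least 50%, plus an integration ratio under a set limit after plate pattern correction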;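 further: plate controls were neutral control wells without compound for no effect and CRF at EC100 for full effect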
VIM-2 inhibitor: VIM-2 metallo-beta-lactamase inhibitors, primary screen, biochemical, epi-absorbance readout, Pseudomonas aeruginosa enzyme | purified VIM-2, nitrocefin hydrolysis, epi-absorbance fluorescence | inhibition, % at 5.6 µM | 290,000 compounds, 0.89% hits | AID 1527, 2009;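 active means inhibition above the mean of all tested compounds plus 3 SD, cutoff set per screening run, cut at about 7.5% in these data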;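 further: red hydrolysis product quenches plate fluorescence so inhibitors raise well fluorescence; 0% = enzyme with DMSO and 100% = DMSO without enzyme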
IMP-1 inh: IMP-1 metallo-beta-lactamase inhibitors, primary screen, biochemical, epi-absorbance readout, Pseudomonas aeruginosa enzyme; metallo-beta-lactamase IMP-1 (Pseudomonas aeruginosa); purified IMP-1, nitrocefin hydrolysis, epi-absorbance fluorescence; inhibition, % at 5.6 µM; 290,000 compounds, 0.45% hits; AID 1556, 2009;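 active means inhibition above the mean plus 3 SD of all compounds in the same screening run, cut at about 4.5% in these data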;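 further: 0% = IMP-1 with DMSO and 100% = DMSO wells lacking enzyme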
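System: purified IMP-1; amount: IMP-1 0.2 nM before substrate addition; compound: single dose, 5.6 µM; times: 25 °C, 15 min preincubation, 25 min reaction; signal: Epi-absorbance via hydrolysed-nitrocefin quenching of white-plate fluorescence, 480/530 nm, EDTA stop; benchmarks: DMSO with and without IMP-1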
zfTRPN1 agonist: zebrafish TRPN1 channel agonists, primary screen, cell-based, HEK293, calcium fluorescence; transient receptor potential cation channel N1 (TRPN1/NompC), Danio rerio; activation, % at 3 µM; HEK293 zebrafish TRPN1-YFP, Fluo-8 calcium fluorescence; 100% = response to 87 µM carbachol; 220,000 compounds, 0.18% hits; AID 1424, 2008;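 active means activation above its plate's cutoff, the mean activation of test wells on that plate plus 3 SD, cut at about 19% in these data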;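 further: 0% = DMSO alone and 100% = 87 µM carbachol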
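Material: zebrafish TRPN1-YFP in HEK293 cells. Doses: one dose of 3 µM, 0.3% DMSO. Incubation: dye 1 h 37 °C plus 30 min RT. Measured by: intracellular calcium fluorescence with Fluo-8.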
TRPML3 agonist: human TRPML3 channel agonists, primary screen, cell-based, HEK293 TRPML3-YFP, Fluo-8 calcium fluorescence, 3 µM; 100% = the carbachol control signal; activation, % at 3 µM; 220,000 compounds, 0.29% hits; AID 1448, 2008;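 active means activation above its plate's cutoff, the mean activation of the plate's test wells plus 3 SD, cut at about 12% in these data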;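 further: 0% = DMSO only wells and 100% = carbachol wells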
Target sequence (Q8TDD5 whole entry, looked up): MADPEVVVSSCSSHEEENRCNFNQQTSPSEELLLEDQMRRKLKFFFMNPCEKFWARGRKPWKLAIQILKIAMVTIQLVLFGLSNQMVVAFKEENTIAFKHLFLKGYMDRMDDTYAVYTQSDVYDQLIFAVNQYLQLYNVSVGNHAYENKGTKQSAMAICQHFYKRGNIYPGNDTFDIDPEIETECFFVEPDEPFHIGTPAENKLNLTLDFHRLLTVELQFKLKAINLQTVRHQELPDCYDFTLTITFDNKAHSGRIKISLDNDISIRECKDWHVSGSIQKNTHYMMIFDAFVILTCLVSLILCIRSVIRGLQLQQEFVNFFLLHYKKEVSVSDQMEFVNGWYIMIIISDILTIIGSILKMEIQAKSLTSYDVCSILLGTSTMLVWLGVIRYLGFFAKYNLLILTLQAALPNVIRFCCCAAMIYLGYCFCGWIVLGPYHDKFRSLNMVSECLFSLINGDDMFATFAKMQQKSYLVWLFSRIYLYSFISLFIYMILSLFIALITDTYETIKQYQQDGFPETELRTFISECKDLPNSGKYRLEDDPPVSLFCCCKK
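Test system – HEK293 line with stable expression of human TRPML3-YFP channel · Control set – carbachol 87 µM final as high control (100%), DMSO as low control (0%) · Signal – Fluo-8 calcium dye fluorescence, ex 470-495, em 515-575 nm · Incubation – 1-h 37 °C dye load, 5-s basal, 120-s post-compound reads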
CRFR2-BP antag: antagonists of CRF-BP/CRF-R2 complex, primary screen, cell-based, HEK293, calcium dye fluorescence, uHTS. CRF-induced calcium fluorescence. inhibition, % at 11.8 µM. 350,000 compounds, 0.59% hits. AID 588475, 2011;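 active means inhibition of the ligand-induced calcium signal above about 50% at the single tested concentration, limit read from the data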
Active calls of the source: *; · = no result shown.

SMILES	CRFR2-BP ag	VIM-2 inhibitor	IMP-1 inh	zfTRPN1 agonist	TRPML3 agonist	CRFR2-BP antag
Cc1ccc(NC(=O)CCN2C(=O)c3cccc([N+](=O)[O-])c3C2=O)c(Br)c1	-4.0	-0.1	1.6	·	·	16.2
Cc1sc(NC(=S)NC(=O)c2ccccc2)c(C#N)c1C	-0.8	-2.4	-0.8	-1.2	0.4	-23.9
COc1ccc(Cc2nc3ccc(C(=O)NCc4cccc(C)n4)cc3o2)cc1OC	2.0	·	·	·	·	4.0
C=CCn1c(C)cc(C(=O)CSc2nnc(Cc3ccccc3)o2)c1C	-0.7	0.2	-4.7	1.0	-1.3	56.0*
O=C(N[C@H]1CC1c1ccccc1)c1ccc([N+](=O)[O-])cc1 (stereo partly drawn)	-4.2	-3.5	-1.8	-1.5	-0.8	23.8
CC1CC(=O)c2cnc(NCC3CCCO3)nc2C1 (stereo not drawn)	0.7	0.0	-2.3	-0.6	0.5	-4.9
Cc1ccc(S(=O)(=O)NCc2ccccc2)cc1C(=O)N1CCCC(C(F)(F)F)C1 (stereo not drawn)	-1.0	·	·	·	·	-14.1
O=c1[nH]c2ccc(Cl)cc2[nH]1	1.6	·	·	·	·	109.4*
CCOC(=O)C1CCCN(C(=O)c2ccc3ncsc3c2)C1 (stereo not drawn)	-1.0	·	·	·	·	-4.3
COc1ccc(OCC(=O)NCc2nc(-c3ccccc3)no2)cc1	2.3	·	·	·	·	4.1
CC(=O)OCC(=O)C1(O)CCC2C3CC(C)C4=CC(=O)C=CC4(C)C3(F)C(O)CC21C (stereo not drawn)	1.7	·	·	·	·	-11.6
O=C1c2ccccc2C(=O)N1Nc1ccc([N+](=O)[O-])cc1[N+](=O)[O-]	7.3	-1.0	4.5*	·	·	-18.3
Clc1ccc(C2=CC(c3ccco3)n3ncnc3N2)cc1 (stereo not drawn)	348.7*	1.3	-2.0	0.4	0.4	-100.3
Clc1ccc(-c2nn3c(-c4ccccc4)nnc3s2)cc1	2.4	-2.7	-2.3	-2.8	0.5	-4.4
O=C(NCCCN1CCCCC1)c1ccc2c(c1)NC(=O)C(N1CCCCC1)S2 (stereo not drawn)	0.3	0.4	5.2*	-0.5	0.3	-12.8
COc1ccc(-n2c(C)cc(/C=C3/SC(=S)N(C)C3=O)c2C)cc1	57.5*	-1.0	-1.5	2.0	1.3	-47.0
COc1ccc(OC)c(NC(=O)C2C3CCC(C3=C(C)C)C2C(=O)O)c1 (stereo not drawn)	-0.3	8.8*	-1.0	0.2	0.3	6.8
COc1cccc(C2C3=C(N=c4s/c(=C\c5cccc(O)c5)c(=O)n42)c2ccccc2CC3)c1OC (stereo not drawn)	1.7	-2.5	-3.5	0.5	0.9	-14.0
CCCNC(=O)/C(=C/c1cn(S(=O)(=O)N(C)C)c2ccccc12)NC(=O)c1ccc(OC)cc1	78.2*	0.1	-1.1	1.1	5.7	-167.2
O=C(COc1ccc2ccccc2c1)N1CCN(C(=O)c2ccc([N+](=O)[O-])cc2)CC1	-4.7	-1.4	-2.0	0.3	0.2	72.5*
C=CCOc1ccc(C2C(C(=O)c3ccco3)=C(O)C(=O)N2c2nnc(C)s2)cc1 (stereo not drawn)	6.8	3.7	5.2*	3.4	2.3	83.3*
O=C(CSc1ncccn1)n1c2c(c3ccccc31)CCCC2	-1.1	6.4	-0.9	-3.8	-1.6	-3.8
O=C(OCC(=O)N1CCCCCC1)c1ccccc1Br	-0.7	·	·	·	·	9.5
CC1(C)CC(=O)c2cnc(NCC3CCCO3)nc2C1 (stereo not drawn)	0.4	-1.4	6.0*	2.1	0.7	-4.8
COC(=O)c1c(NC(=O)CC2Nc3ccccc3NC2=O)sc(C)c1C (stereo not drawn)	21.4	-0.2	-1.4	-2.6	-0.2	52.7*
SMILES	CRFR2-BP ag	VIM-2 inhibitor	IMP-1 inh	zfTRPN1 agonist	TRPML3 agonist	CRFR2-BP antag
CCOc1ccc(/C=N/NC(=O)CN2CCCCCCC2)cc1	3.5	-3.9	-3.2	0.0	1.2	56.9*
COc1cc2cc(C(=O)N(C)C3CCS(=O)(=O)C3)[nH]c2cc1OC (stereo not drawn)	0.5	8.1*	-4.9	·	·	-1.6
CCOC(=O)c1c(NC(=O)c2ccc(S(=O)(=O)N3CCOCC3)cc2)sc2c1CCN(C)C2	2.4	8.6*	1.6	-0.6	0.7	-9.6
Cc1cc(NC(=O)COC(=O)C(C)Oc2ccc(Cl)cc2Cl)no1 (stereo not drawn)	2.9	-5.9	-3.2	·	·	-28.8
O=C(CSc1nc(-c2ccccc2)cs1)NCCCN1CCCC1=O	-1.4	·	·	·	·	-3.4
O=C1c2ccccc2C(=O)N1c1ncc(Cc2ccc(Cl)cc2)s1	207.6*	-0.4	0.0	-0.9	0.8	-7.9
COCCNc1ccc(-c2nn(C)c(=O)c3ccccc23)cc1[N+](=O)[O-]	-1.1	1.7	-2.2	1.1	0.6	4.0
Cc1c(C(c2ccccc2)c2c(C)n(C)n(-c3ccccc3)c2=O)c(=O)n(-c2ccccc2)n1C	-3.0	-1.2	-0.4	·	·	12.9
CC(NC(=O)Cn1cc([N+](=O)[O-])cn1)c1ccc(C(C)(C)C)cc1 (stereo not drawn)	3.3	·	·	·	·	0.9
CCc1ccc(NC(=O)C2CCN(S(=O)(=O)c3cnc[nH]3)CC2)cc1	-0.8	0.3	12.1*	·	·	1.7
Cc1ccc(CNS(=O)(=O)c2c(C)[nH]c(=O)[nH]c2=O)cc1	0.5	-2.6	-2.8	·	·	-22.9
CC1CCN(C(=O)c2cc(S(=O)(=O)N3CCOCC3)ccc2N2CCCC2)CC1	-0.1	·	·	·	·	-0.4
CCOc1ccc(S(=O)(=O)Nc2ccn(C)n2)cc1	-1.4	·	·	·	·	-2.7
O=C(CCNC(=O)c1ccccc1Cl)Nc1nccs1	2.5	-1.6	-2.1	-0.1	0.4	9.3
COc1ccc(/C(O)=C/c2nc3ccccc3n(-c3ccccc3)c2=O)cc1	132.3*	-3.4	-3.3	2.9	0.7	-41.1
Cc1ccc(C2=NN=C(NC(=O)CSc3nnc4c5ccccc5n(C)c4n3)SC2)cc1	-1.1	-1.3	-3.7	-1.8	-0.6	-4.2
COc1ccc2nc(C)cc(Nc3ccc(C(=O)O)cc3)c2c1	-0.1	2.7	-0.8	·	·	6.9
CCCc1cc(NCCCCO)n2c(nc3ccccc32)c1C#N	-0.1	6.9	-1.1	-0.8	0.0	-12.9
O=c1c2ccccc2oc2ccc(NCCCN3CCOCC3)cc12	5.6	9.8*	0.3	·	·	-7.5
COc1ccc(N(CC(=O)NCCSc2ccccn2)S(=O)(=O)c2ccc(C)cc2)cc1OC	-0.8	-0.4	-1.3	·	·	55.2*
COCCn1c(=O)[nH]c(=O)c2cc(C(=O)c3cc(Cl)ccc3O)cnc21	99.2*	-3.6	-2.8	1.6	1.1	-8.9
